From ChEMBL document CHEMBL1126031, “1,2,3-trisubstituted cyclopropanes as conformationally restricted peptide isosteres: application to the design and synthesis of novel renin inhibitors” (J Med Chem, 1992)

Tests used:
Renin [1] = molecular target: T1, Renin (Homo sapiens, UniProt P00797); assay: In vitro inhibition of purified human renin at a pH of 6.0.
T1 sequence (P00797 whole entry): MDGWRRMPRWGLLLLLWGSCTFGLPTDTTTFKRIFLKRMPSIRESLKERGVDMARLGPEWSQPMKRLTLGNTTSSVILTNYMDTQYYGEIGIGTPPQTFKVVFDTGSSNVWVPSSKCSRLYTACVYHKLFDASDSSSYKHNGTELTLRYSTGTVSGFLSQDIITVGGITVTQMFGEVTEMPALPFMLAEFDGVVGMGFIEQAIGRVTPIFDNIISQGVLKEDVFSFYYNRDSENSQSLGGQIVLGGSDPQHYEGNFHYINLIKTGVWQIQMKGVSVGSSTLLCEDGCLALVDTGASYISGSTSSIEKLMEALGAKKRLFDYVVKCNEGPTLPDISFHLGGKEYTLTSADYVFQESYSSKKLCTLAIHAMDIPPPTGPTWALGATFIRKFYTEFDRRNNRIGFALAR
In short: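 Purified human renin, assayed at pH 6.0 by a procedure from earlier work.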

Renin [2] = molecular target: T1, Renin; assay: In vitro potency against human plasma renin at pH 7.4; type: cell-free
In short: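 Renin in human plasma, assayed at pH 7.4 by a procedure from earlier work.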

Renin (Homo sapiens) = molecular target: T2, Renin (Homo sapiens) (UniProt P00797); assay: In vitro potency to inhibit human plasma renin at a pH of 7.4 and at 1*10e-6 M concentration; type: cell-free
T2 sequence (whole entry): T1 sequence (P00797 whole entry)

[3] = Half life of the compound

Compound | IC50 (Renin [1]) [nM] | IC50 (Renin [2]) [nM] | inhibition (Renin (Homo sapiens)) [%] | half-life [3] [h]
CC(C)C[C@H](O)[C@H](O)[C@H](CC1CCCCC1)NC(=O)[C@H](Cc1cscn1)NC(=O)[C@@H](CC(=O)N1CCOCC1)Cc1ccccc1 | 0.36 | 8.3 |  | 
CC(C)C[C@H](O)[C@H](O)[C@H](CC1CCCCC1)NC(=O)[C@H](Cc1cscn1)NC(=O)[C@H](CC(=O)N1CCOCC1)Cc1ccccc1 | 150 |  |  | 
CC(C)C[C@H](O)[C@H](O)[C@H](CC1CCCCC1)NC(=O)[C@H](Cc1cscn1)NC(=O)C(Cc1ccccc1)Cc1ccccc1 | 0.47 | 54 |  | 
CC[C@H]1[C@@H](C(=O)N[C@@H](Cc2cscn2)C(=O)N[C@@H](CC2CCCCC2)[C@@H](O)[C@@H](O)CC(C)C)[C@@H]1C(=O)N1CCOCC1 | 16 | 610 |  | 
CC(C)C[C@H](O)[C@H](O)[C@H](CC1CCCCC1)NC(=O)[C@H](Cc1cscn1)NC(=O)[C@@H]1[C@@H](C(=O)N2CCOCC2)[C@@H]1c1ccccc1 | 120 |  |  | 
CC(C)C[C@H]1[C@@H](C(=O)N[C@@H](Cc2cscn2)C(=O)N[C@@H](CC2CCCCC2)[C@@H](O)[C@@H](O)CC(C)C)[C@@H]1C(=O)N1CCOCC1 | 19 | > 1000 | 46 | 
CC(C)C[C@H](O)[C@H](O)[C@H](CC1CCCCC1)NC(=O)[C@H](Cc1cscn1)NC(=O)[C@H]1[C@H](C(=O)N2CCOCC2)[C@@H]1c1ccccc1 | 0.7 | 20 |  | > 5
CC[C@H]1[C@H](C(=O)N[C@@H](Cc2cscn2)C(=O)N[C@@H](CC2CCCCC2)[C@@H](O)[C@@H](O)CC(C)C)[C@H]1C(=O)N1CCOCC1 | 200 |  |  | 
CC(C)C[C@@H]1[C@@H](C(=O)N[C@@H](Cc2cscn2)C(=O)N[C@@H](CC2CCCCC2)[C@@H](O)[C@@H](O)CC(C)C)[C@@H]1C(=O)N1CCOCC1 | 2.1 | 41 |  | 
CC[C@@H]1[C@H](C(=O)N[C@@H](Cc2cscn2)C(=O)N[C@@H](CC2CCCCC2)[C@@H](O)[C@@H](O)CC(C)C)[C@H]1C(=O)N1CCOCC1 | 92 |  |  | 
CC(C)C[C@H]1[C@H](C(=O)N[C@@H](Cc2cscn2)C(=O)N[C@@H](CC2CCCCC2)[C@@H](O)[C@@H](O)CC(C)C)[C@H]1C(=O)N1CCOCC1 | 44 |  |  | 

Second part, the compound after the results:

IC50 (Renin [1]) [nM] | IC50 (Renin [2]) [nM] | inhibition (Renin (Homo sapiens)) [%] | half-life [3] [h] | Compound
120 |  |  |  | CC(C)C[C@H](O)[C@H](O)[C@H](CC1CCCCC1)NC(=O)[C@H](Cc1cscn1)NC(=O)[C@@H]1[C@@H](C(=O)N2CCOCC2)[C@H]1c1ccccc1
27 |  |  |  | CC(C)C[C@H](O)[C@H](O)[C@H](CC1CCCCC1)NC(=O)[C@H](Cc1cscn1)NC(=O)[C@H]1[C@@H](Cc2ccccc2)[C@@H]1C(=O)N1CCOCC1
2.4 | 300 |  |  | CCOC(=O)N[C@@H](Cc1ccc(I)cc1)C(=O)N[C@@H](CC(C)C)C(=O)N[C@@H](CC1CCCCC1)[C@@H](O)[C@@H](O)CC(C)C
120 |  |  |  | CC(C)C[C@H](O)[C@H](O)[C@H](CC1CCCCC1)NC(=O)[C@H](Cc1cscn1)NC(=O)[C@@H]1[C@H](Cc2ccccc2)[C@H]1C(=O)N1CCOCC1
1.1 | 810 |  |  | CC(C)C[C@H](O)[C@H](O)[C@H](CC1CCCCC1)NC(=O)[C@H](Cc1cscn1)NC(=O)C1[C@@H](c2ccccc2)[C@H]1c1ccccc1 (stereo not given in full)
10 | 230 |  |  | CC[C@@H]1[C@@H](C(=O)N[C@@H](Cc2cscn2)C(=O)N[C@@H](CC2CCCCC2)[C@@H](O)[C@@H](O)CC(C)C)[C@@H]1C(=O)N1CCOCC1
25 | > 1000 | 30 |  | CC(C)C[C@H](O)[C@H](O)[C@H](CC1CCCCC1)NC(=O)[C@H](Cc1cscn1)NC(=O)[C@@H]1[C@@H](Cc2ccccc2)[C@H]1C(=O)N1CCOCC1
33 |  |  |  | CC(C)C[C@@H]1[C@H](C(=O)N[C@@H](Cc2cscn2)C(=O)N[C@@H](CC2CCCCC2)[C@@H](O)[C@@H](O)CC(C)C)[C@H]1C(=O)N1CCOCC1
200 |  |  |  | CC(C)C[C@H](O)[C@H](O)[C@H](CC1CCCCC1)NC(=O)[C@H](Cc1cscn1)NC(=O)[C@H]1[C@H](C(=O)N2CCOCC2)[C@H]1c1ccccc1
10 | 370 |  |  | CC(C)C[C@H](O)[C@H](O)[C@H](CC1CCCCC1)NC(=O)[C@H](Cc1cscn1)NC(=O)[C@H]1[C@H](Cc2ccccc2)[C@@H]1C(=O)N1CCOCC1
